# Assay results reported in ChEMBL document CHEMBL1145212, “Fluorinated diaryl sulfides as serotonin transporter ligands: synthesis, structure-activity relationship study, and in vivo evaluation of fluorine-18-labeled compounds as PET imaging agents” (J Med Chem, 2005).
# What was measured:
# Rattus norvegicus [1] = assay: Biodistribution of [18F]AFA in rat frontal cortex at 10 min postinjection in vivo; assay type: ADME, organism-based
# Summary of the method: (§1)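 Male Sprague-Dawley rats, three per time point, received the F-18 radioligand in saline (~20 µCi per rat at injection) by tail vein. Under CO2 anesthesia they were decapitated at 10, 30, 60, 90 or 120 min. Blood and dissected brain regions were weighed and gamma counted. Activity was decay-corrected, and injected dose was corrected for tail residual activity. Uptake was expressed as %ID/g versus injectate standards, mean ± SD.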
# Rattus norvegicus [2] = assay: Biodistribution of [18F]AFA in rat frontal cortex at 30 min postinjection in vivo; assay type: ADME, organism-based; conditions: 0.5 h; summary of the method: as §1
# Rattus norvegicus [3] = assay: Biodistribution of [18F]AFA in rat frontal cortex at 60 min postinjection in vivo; assay type: ADME, organism-based; conditions: 1 h; summary of the method: as §1
# Rattus norvegicus [4] = assay: Biodistribution of [18F]AFA in rat frontal cortex at 90 min postinjection in vivo; assay type: ADME, organism-based; conditions: 1.5 h; summary of the method: as §1
# Rattus norvegicus [5] = assay: Biodistribution of [18F]AFA in rat frontal cortex at 120 min postinjection in vivo; assay type: ADME, organism-based; conditions: 2 h; summary of the method: as §1
# Rattus norvegicus [6] = assay: Biodistribution of [18F]AFA in rat blood at 120 min postinjection in vivo; assay type: ADME, organism-based; conditions: 2 h; summary of the method: as §1
# Rattus norvegicus [7] = assay: Biodistribution of [18F]AFA in rat striatum at 10 min postinjection in vivo; assay type: ADME, organism-based; summary of the method: as §1
# Rattus norvegicus [8] = assay: Biodistribution of [18F]AFA in rat striatum at 30 min postinjection in vivo; assay type: ADME, organism-based; conditions: 0.5 h; summary of the method: as §1
# Rattus norvegicus [9] = assay: Biodistribution of [18F]AFA in rat striatum at 90 min postinjection in vivo; assay type: ADME, organism-based; conditions: 1.5 h
# Summary of the method: (§2)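 Male Sprague-Dawley rats, three per group, received ~20 µCi of the F-18 radioligand in saline by tail-vein injection. Rats were anesthetized with CO2 and decapitated at 10, 30, 60, 90 or 120 min. Blood and brain regions were weighed and gamma-counted. %ID/g was decay- and tail-residual-corrected against F-18 standards made from the injectate and reported as mean ± SD.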
# Rattus norvegicus [10] = assay: Biodistribution of [18F]AFA in rat thalamus at 10 min postinjection in vivo; assay type: ADME, organism-based; summary of the method: as §2
# Rattus norvegicus [11] = assay: Biodistribution of [18F]AFA in rat thalamus at 30 min postinjection in vivo; assay type: ADME, organism-based; conditions: 0.5 h; summary of the method: as §2
# Rattus norvegicus [12] = assay: Biodistribution of [18F]AFA in rat thalamus at 60 min postinjection in vivo; assay type: ADME, organism-based; conditions: 1 h; summary of the method: as §2
# Rattus norvegicus [13] = assay: Biodistribution of [18F]AFA in rat thalamus at 90 min postinjection in vivo; assay type: ADME, organism-based; conditions: 1.5 h; summary of the method: as §2
# Rattus norvegicus [14] = species on record: Rattus norvegicus; assay: Specific binding of [18F]AFA in striatum of rat pretreated with compound 7c; n=3; assay type: functional
# Rattus norvegicus [15] = species on record: Rattus norvegicus; assay: Specific binding of [18F]AFA in thalamus of rat pretreated with compound 7c; n=3; assay type: functional
# Rattus norvegicus [16] = species on record: Rattus norvegicus; assay: Specific binding of [18F]AFA in hippocampus of rat pretreated with compound 7c; n=3; assay type: functional
# Rattus norvegicus [17] = species on record: Rattus norvegicus; assay: Specific binding of [18F]AFA in hypothalamus of rat pretreated with compound 7c; n=3; assay type: functional
# Rattus norvegicus [18] = species on record: Rattus norvegicus; assay: Specific binding of [18F]AFA in frontal cortex of rat pretreated with compound 7c; n=3; assay type: functional
# Rattus norvegicus [19] = assay: Biodistribution of [18F]AFA in rat blood at 10 min postinjection in vivo; assay type: ADME, organism-based; summary of the method: as §1
# Rattus norvegicus [20] = assay: Biodistribution of [18F]AFA in rat blood at 60 min postinjection in vivo; assay type: ADME, organism-based; conditions: 1 h; summary of the method: as §1
# Rattus norvegicus [21] = assay: Biodistribution of [18F]AFA in rat blood at 90 min postinjection in vivo; assay type: ADME, organism-based; conditions: 1.5 h; summary of the method: as §1
# Rattus norvegicus [22] = assay: Biodistribution of [18F]AFA in rat striatum 60 min postinjection in vivo; assay type: ADME, organism-based; conditions: 1 h; summary of the method: as §1
# Rattus norvegicus [23] = assay: Biodistribution of [18F]AFA in rat cerebellum at 120 min postinjection in vivo; assay type: ADME, organism-based; conditions: 2 h; summary of the method: as §1
# Rattus norvegicus [24] = assay: Biodistribution of [18F]AFA in rat hippocampus at 10 min postinjection in vivo; assay type: ADME, organism-based; summary of the method: as §1
# Rattus norvegicus [25] = assay: Biodistribution of [18F]AFA in rat hippocampus at 30 min postinjection in vivo; assay type: ADME, organism-based; conditions: 0.5 h; summary of the method: as §1
# Rattus norvegicus [26] = assay: Biodistribution of [18F]AFA in rat hippocampus at 60 min postinjection in vivo; assay type: ADME, organism-based; conditions: 1 h; summary of the method: as §1
# Rattus norvegicus [27] = assay: Biodistribution of [18F]AFA in rat hippocampus at 90 min postinjection in vivo; assay type: ADME, organism-based; conditions: 1.5 h; summary of the method: as §1
# Rattus norvegicus [28] = assay: Biodistribution of [18F]AFA in rat hippocampus at 120 min postinjection in vivo; assay type: ADME, organism-based; conditions: 2 h; summary of the method: as §1
# Rattus norvegicus [29] = assay: Biodistribution of [18F]AFA in rat hypothalamus at 10 min postinjection in vivo; assay type: ADME, organism-based; summary of the method: as §1
# Rattus norvegicus [30] = assay: Biodistribution of [18F]AFA in rat hypothalamus at 30 min postinjection in vivo; assay type: ADME, organism-based; conditions: 0.5 h; summary of the method: as §1
# Rattus norvegicus [31] = assay: Biodistribution of [18F]-AFA in rat hypothalamus at 60 min postinjection in vivo; assay type: ADME, organism-based; conditions: 1 h; summary of the method: as §1
# Rattus norvegicus [32] = assay: Biodistribution of [18F]AFA in rat hypothalamus at 90 min postinjection in vivo; assay type: ADME, organism-based; conditions: 1.5 h; summary of the method: as §1
# Rattus norvegicus [33] = assay: Biodistribution of [18F]AFA in rat striatum at 120 min postinjection in vivo; assay type: ADME, organism-based; conditions: 2 h; summary of the method: as §1
# Rattus norvegicus [34] = assay: Biodistribution of [18F]-AFA in rat thalamus at 120 min postinjection in vivo; assay type: ADME, organism-based; conditions: 2 h; summary of the method: as §1
# Rattus norvegicus [35] = assay: Biodistribution of [18F]AFA in rat cerebellum at 30 min postinjection in vivo; assay type: ADME, organism-based; conditions: 0.5 h; summary of the method: as §1
# Rattus norvegicus [36] = assay: Biodistribution of [18F]AFA in rat cerebellum at 60 min postinjection in vivo; assay type: ADME, organism-based; conditions: 1 h; summary of the method: as §1
# Rattus norvegicus [37] = assay: Biodistribution of [18F]AFA in rat cerebellum at 90 min postinjection in vivo; assay type: ADME, organism-based; conditions: 1.5 h; summary of the method: as §1
# Rattus norvegicus [38] = assay: Biodistribution of [18F]AFA in rat blood at 30 min postinjection in vivo; assay type: ADME, organism-based; conditions: 0.5 h; summary of the method: as §1
# Rattus norvegicus [39] = assay: Biodistribution of [18F]AFA in rat cerebellum at 10 min postinjection in vivo; assay type: ADME, organism-based; summary of the method: as §1
# Rattus norvegicus [40] = assay: Biodistribution of [18F]AFA in rat hypothalamus at 120 min postinjection in vivo; assay type: ADME, organism-based; conditions: 2 h; summary of the method: as §1
structure (smiles),measurement,setting,value
CN(C)Cc1ccccc1Sc1ccc([18F])cc1N,Biodistribution,Rattus norvegicus [1],0.81 %ID/g
same,Biodistribution,Rattus norvegicus [2],0.65 %ID/g
same,Biodistribution,Rattus norvegicus [3],0.28 %ID/g
same,Biodistribution,Rattus norvegicus [4],0.2 %ID/g
same,Biodistribution,Rattus norvegicus [5],0.11 %ID/g
same,Biodistribution,Rattus norvegicus [6],0.07 %ID/g
same,Biodistribution,Rattus norvegicus [7],0.65 %ID/g
same,Biodistribution,Rattus norvegicus [8],0.58 %ID/g
same,Biodistribution,Rattus norvegicus [9],0.19 %ID/g
same,Biodistribution,Rattus norvegicus [10],0.72 %ID/g
same,Biodistribution,Rattus norvegicus [11],0.69 %ID/g
same,Biodistribution,Rattus norvegicus [12],0.34 %ID/g
same,Biodistribution,Rattus norvegicus [13],0.23 %ID/g
same,Specific binding,Rattus norvegicus [14],0.37 %ID/g
same,Specific binding,Rattus norvegicus [15],0.81 %ID/g
same,Specific binding,Rattus norvegicus [16],0.55 %ID/g
same,Specific binding,Rattus norvegicus [17],0.62 %ID/g
same,Specific binding,Rattus norvegicus [18],0.53 %ID/g
same,Biodistribution,Rattus norvegicus [19],0.27 %ID/g
same,Biodistribution,Rattus norvegicus [20],0.08 %ID/g
same,Biodistribution,Rattus norvegicus [21],0.08 %ID/g
same,Biodistribution,Rattus norvegicus [22],0.26 %ID/g
same,Biodistribution,Rattus norvegicus [23],0.04 %ID/g
same,Biodistribution,Rattus norvegicus [24],0.54 %ID/g
same,Biodistribution,Rattus norvegicus [25],0.48 %ID/g
same,Biodistribution,Rattus norvegicus [26],0.23 %ID/g
same,Biodistribution,Rattus norvegicus [27],0.18 %ID/g
same,Biodistribution,Rattus norvegicus [28],0.1 %ID/g
same,Biodistribution,Rattus norvegicus [29],0.73 %ID/g
same,Biodistribution,Rattus norvegicus [30],0.66 %ID/g
same,Biodistribution,Rattus norvegicus [31],0.38 %ID/g
same,Biodistribution,Rattus norvegicus [32],0.3 %ID/g
same,Biodistribution,Rattus norvegicus [33],0.11 %ID/g
same,Biodistribution,Rattus norvegicus [34],0.16 %ID/g
same,Biodistribution,Rattus norvegicus [35],0.2 %ID/g
same,Biodistribution,Rattus norvegicus [36],0.07 %ID/g
same,Biodistribution,Rattus norvegicus [37],0.04 %ID/g
same,Biodistribution,Rattus norvegicus [38],0.16 %ID/g
same,Biodistribution,Rattus norvegicus [39],0.38 %ID/g
same,Biodistribution,Rattus norvegicus [40],0.17 %ID/g
